Reference: PMC3383288 (International Journal of Nanomedicine, 2012)

Experiments:
[1] = tested on: OCUM-2MLN human scirrhous gastric carcinoma; assay: OCUM-2MLN orthotopic scirrhous gastric carcinoma model; assay type: in vivo, nude mice; conditions: DTX 10 mg/kg; data not shown
[2] = Tissue distribution in tumor-bearing mice; assay type: in vivo, nude mice; conditions: for AUC of DTX: native DTX 10 mg/kg
Outline: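 Female nude mice bearing subcutaneous xenografts (cells in 50% Matrigel) got a single iv dose when tumors reached about 400 mm3. Free drug was sampled at 0.083, 1, 6, 24 and 48 h (n = 3 per time). Heart blood was taken under ether into heparin, and plasma was spun at 4°C. Organs were rinsed, stored at −30°C and homogenized 25% w/w in PBS pH 7.4. Drug was quantified by reversed-phase HPLC at 40°C.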

[3] = tested on: MDA-MB-231 human breast tumor; assay: MDA-MB-231 human breast tumor xenograft model; assay type: in vivo, nude mice
Outline: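 3 × 10^6 cells in 50% Matrigel were injected subcutaneously into the backs of female 5-week-old nude mice. Dosing started on day 0: three tail-vein iv injections at 4-day intervals, with an untreated control group. Tumor volume and body weight were tracked. Points are means of seven mice with standard error.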

[4] = Toxicology studies in mice; assay type: in vivo, mice (Crlj:CD1 (ICR)); conditions: for ALT / AST / CRE / UN: native DTX 10 mg/kg iv x3 at 4-day intervals, one mouse
Outline: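 Male Crlj:CD1 (ICR) mice (n = 10) received iv dosing three times at 4-day intervals, and condition and body weight were followed for 49 days. Mice were killed one at a time for blood collection and autopsy, including macroscopic review of liver and bone marrow. AST, ALT, creatinine and urea nitrogen were run on a clinical chemistry analyzer, with hematology on an automated analyzer.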

[5] = once-every-3-week schedule; cited from earlier work
[6] = Toxicity dose-finding study in nude mice; assay type: in vivo
[7] = tested on: advanced gastric cancer; conditions: monotherapy, patients with advanced gastric cancer; cited from earlier work
[8] = Toxicology study in cynomolgus monkeys; assay type: in vivo
Outline: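 Male cynomolgus monkeys aged 3–4 years (2.5–3.7 kg, n = 3) were dosed iv three times at 2-week intervals. Food consumption, general condition and body weight were followed for 42 days. White blood cell and neutrophil counts were monitored. Values are means of three monkeys with standard deviation.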

[9] = native DTX 3 mg/kg iv three times at 2-week intervals

Structure (SMILES): CC(=O)O[C@@]12CO[C@@H]1C[C@H](O)[C@@]1(C)C(=O)[C@H](O)C3=C(C)[C@@H](OC(=O)[C@H](O)[C@@H](NC(=O)OC(C)(C)C)c4ccccc4)C[C@@](O)([C@@H](OC(=O)c4ccccc4)[C@H]21)C3(C)C [Native DTX, Docetaxel]
- body weight loss compared with NC-6301 at the higher dose [1]: worse
- AUC of DTX ([2]; Heart): 9.5 μg/g or mL · h
- AUC of DTX ([2]; Kidney): 44.2 μg/g or mL · h
- AUC of DTX ([2]; Liver): 40.1 μg/g or mL · h
- AUC of DTX ([2]; Lung): 13.6 μg/g or mL · h
- AUC of DTX ([2]; Plasma): 6.7 μg/g or mL · h
- AUC of DTX ([2]; Spleen): 27.3 μg/g or mL · h
- AUC of DTX ([2]; Tumor): 12.6 μg/g or mL · h
- time DTX in plasma remained over 0.1 μg/mL ([2]; native DTX 10 mg/kg iv): less than 5 hours
- maximum body weight loss ([3]; native DTX 10 mg/kg iv x3, mice bearing MDA-MB-231 xenograft): approximately 10%
- effect on tumor growth ([3]; three injections at 4-day intervals, NC-6301 50 mg/kg, native DTX 10 mg/kg): transient and slight regression
- ALT ([4]; Day 1): 28 U/L
- AST ([4]; Day 1): 85 U/L
- CRE ([4]; Day 1): 0.07 mg/dL
- UN ([4]; Day 1): 26.1 mg/dL
- ALT ([4]; Day 7): 44 U/L
- AST ([4]; Day 7): 239 U/L
- CRE ([4]; Day 7): 0.17 mg/dL
- UN ([4]; Day 7): 27.1 mg/dL
- ALT ([4]; Day 10): 23 U/L
- AST ([4]; Day 10): 91 U/L
- CRE ([4]; Day 10): 0.14 mg/dL
- UN ([4]; Day 10): 25.4 mg/dL
- ALT ([4]; Day 14): 19 U/L
- AST ([4]; Day 14): 62 U/L
- CRE ([4]; Day 14): 0.20 mg/dL
- UN ([4]; Day 14): 30.5 mg/dL
- ALT ([4]; Day 21): 24 U/L
- AST ([4]; Day 21): 71 U/L
- CRE ([4]; Day 21): 0.12 mg/dL
- UN ([4]; Day 21): 20.0 mg/dL
- ALT ([4]; Day 28): 22 U/L
- AST ([4]; Day 28): 65 U/L
- CRE ([4]; Day 28): 0.15 mg/dL
- UN ([4]; Day 28): 41.4 mg/dL
- ALT ([4]; Day 35): 46 U/L
- AST ([4]; Day 35): 171 U/L
- CRE ([4]; Day 35): 0.12 mg/dL
- UN ([4]; Day 35): 28.0 mg/dL
- ALT ([4]; Day 42): 27 U/L
- AST ([4]; Day 42): 83 U/L
- CRE ([4]; Day 42): 0.11 mg/dL
- UN ([4]; Day 42): 22.1 mg/dL
- ALT ([4]; Day 49): 22 U/L
- AST ([4]; Day 49): 56 U/L
- CRE ([4]; Day 49): 0.12 mg/dL
- UN ([4]; Day 49): 23.5 mg/dL
- myelosuppression ([4]; NC-6301 50 mg/kg, native DTX 10 mg/kg, data not shown): mild and transient
- change in liver- or kidney-related blood test markers ([4]; three injections, NC-6301 50 mg/kg, native DTX 10 mg/kg, 49 days): No significant change
- MTD in humans [5]: 100 mg/m^2
- MTD converted to human equivalent ([6]; mouse MTD 10 mg/kg, three times at 4-day intervals): 30.3 mg/m^2
- body weight change ([6]; native DTX 15 mg/kg vs less than 15 mg/kg, iv three times every 4 days): significant decrease in body weight
- response rate [7]: 20%
- adverse effects ([8]; native DTX 3 mg/kg): adverse effects including gastrointestinal symptoms
- additional weight lost compared with animals administered NC-6301 [8, 9]: up to 20%
- white blood cell count and neutrophil count [8, 9]: significantly decreased
- decrease in food consumption ([8]; native DTX 3 mg/kg, NC-6301 3 or 6 mg/kg, iv three times at 2-week intervals): critical decrease
